Assay results published in ChEMBL document CHEMBL1800063, “Isolation and structural elucidation of proline-containing cyclopentapeptides from an endolichenic Xylaria sp” (2011).
Calls of active or inactive are those of the source. The rule behind the calls is not given here.

Legend:
[1] = tested on: Candida albicans; experiment: Antifungal activity against Candida albicans SC5314 at 100 ug/mL after 16 hrs by CLSI M-27A broth microdilution method in presence of 0.004 ug/mL ketoconazole relative to compound alone; assay type: functional, organism-based
[2] = tested on: Candida albicans; experiment: Antifungal activity against Candida albicans SC5314 at 100 ug/mL after 16 hrs by broth microdilution method; assay type: functional, organism-based
Outline: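 Candida albicans SC5314 broth microdilution adapted from CLSI M-27A. Overnight culture suspended in RPMI 1640 at 1 × 10^4 cfu/mL. 2 μL of sample plus 80 μL of suspension per well, incubated at 35 °C for 16 h. Ketoconazole was the positive control. Growth was read as optical density against blank-control wells to give the MIC.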

[3] = tested on: Candida albicans; experiment: Antifungal activity against Candida albicans SC5314 at 1 ug/mL after 16 hrs by broth microdilution method in presence of 0.004 ug/mL ketoconazole relative to compound alone; assay type: functional
[4] = tested on: Candida albicans; experiment: Antifungal activity against Candida albicans SC5314 at 6.25 ug/mL after 16 hrs by broth microdilution method in presence of 0.004 ug/mL ketoconazole relative to compound alone; assay type: functional

## CC(C)[C@@H](C)/C=C/[C@@H](C)[C@H]1CC[C@H]2C3=C[C@@H](O)[C@@]4(O)C[C@@H](O)CC[C@]4(C)[C@H]3CC[C@]12C
[1]
  Activity: inactive
[2]
  Activity: inactive

## CC(C)[C@@H](C)/C=C/[C@@H](C)[C@H]1CC[C@@H]2[C@]1(C)CCC1[C@]23C=CC2(CC(O)CC[C@]12C)OO3 (some centres not stated)
[1]
  Activity: inactive
[2]
  Activity: inactive

## C[C@]1(CCO)CC[C@H]2C(=CC[C@@H]3[C@]2(C)CCC[C@@]3(C)C(=O)O)C1
[1]
  Activity: inactive
[2]
  Activity: inactive

## CC(C)C(C)/C=C/[C@@H](C)[C@H]1CCC2=C3C=CC4=CC(=O)CC[C@]4(C)[C@H]3CC[C@@]21C (some centres not stated)
[1]
  Activity: inactive
[2]
  Activity: inactive

## CC(C)[C@@H]1OC(=O)[C@@H](Cc2ccccc2)N(C)C(=O)[C@H](C(C)C)OC(=O)[C@@H](Cc2ccccc2)N(C)C(=O)[C@H](C(C)C)OC(=O)[C@@H](Cc2ccccc2)N(C)C1=O [BEAUVERICIN]
[3]
  fractional inhibitory concentration index (FICI): <0.375

## CC[C@@H](C)[C@H]1NC(=O)[C@H](C(C)C)NC(=O)[C@H](Cc2ccccc2)N(C)C(=O)[C@@H]2CCCN2C(=O)[C@H](CC(C)C)NC1=O
[4]
  fractional inhibitory concentration index (FICI): <0.3125
[2]
  Activity: inactive

## CC(C)[C@@H](C)/C=C/[C@@H](C)[C@H]1CC[C@H]2C3=CC(=O)C4=CC(=O)CC[C@]4(C)[C@H]3CC[C@]12C
[1]
  Activity: inactive
[2]
  Activity: inactive

## CC(C)[C@@H](C)/C=C/[C@@H](C)[C@H]1CC[C@H]2C3=CC=C4C[C@@H](O)CC[C@]4(C)[C@H]3CC[C@]12C
[1]
  Activity: inactive
[2]
  Activity: inactive

## CO[C@@H]1C=C2C3CC[C@H](C(C)/C=C/C(C)C(C)C)[C@@]3(C)CC[C@@H]2[C@@]2(C)CC[C@H](O)C[C@]12O (some centres not stated)
[1]
  Activity: inactive
[2]
  Activity: inactive
